# Experimental data: publication PMC10570058 (Nucleic Acids Research, 2023)
# Columns and labels:
# [1] = system: Polθ ATPase domain binding to ssDNA; assay: Microscale thermophoresis
# [2] = system: Polθ recruitment to ssDNA in U2OS cells; assay: Laser micro-irradiation and immunofluorescence, Polθ recruitment to ssDNA; type: cell-based, human; details: 200 μM, 24 h, U2OS POLQ KO cells expressing Myc-Polθ
# [3] = system: RPE1 TP53−/−BRCA1−/− cells; assay: DNA fiber assay with S1 nuclease digestion; type: cell-based; details: 200 μM NVB vs vehicle
# Summary of the method: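 Cells (F12, 10% FBS) seeded 24 h, pulsed with 200 μM CldU for 30 min, washed, then 100 μM IdU for 2 h with test compound (200 μM) or DMSO added alongside. CSK permeabilisation 10 min RT. Nuclei were treated with 10 U/ml S1 nuclease (pH 4.6 buffer) for 30 min at 37°C or left undigested. Agarose-plug extraction was used, and ≥200 IdU tracks were scored per treatment (Mann–Whitney).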
# [4] = system: Polθ-ATPase domain; assay: Thermal stability assay; type: binding; details: 500 μM compound vs DMSO
# [5] = target: Polθ ATPase domain (human) (UniProt O75417); assay: mass photometry
# Sequence of Polθ ATPase domain (O75417 67-894): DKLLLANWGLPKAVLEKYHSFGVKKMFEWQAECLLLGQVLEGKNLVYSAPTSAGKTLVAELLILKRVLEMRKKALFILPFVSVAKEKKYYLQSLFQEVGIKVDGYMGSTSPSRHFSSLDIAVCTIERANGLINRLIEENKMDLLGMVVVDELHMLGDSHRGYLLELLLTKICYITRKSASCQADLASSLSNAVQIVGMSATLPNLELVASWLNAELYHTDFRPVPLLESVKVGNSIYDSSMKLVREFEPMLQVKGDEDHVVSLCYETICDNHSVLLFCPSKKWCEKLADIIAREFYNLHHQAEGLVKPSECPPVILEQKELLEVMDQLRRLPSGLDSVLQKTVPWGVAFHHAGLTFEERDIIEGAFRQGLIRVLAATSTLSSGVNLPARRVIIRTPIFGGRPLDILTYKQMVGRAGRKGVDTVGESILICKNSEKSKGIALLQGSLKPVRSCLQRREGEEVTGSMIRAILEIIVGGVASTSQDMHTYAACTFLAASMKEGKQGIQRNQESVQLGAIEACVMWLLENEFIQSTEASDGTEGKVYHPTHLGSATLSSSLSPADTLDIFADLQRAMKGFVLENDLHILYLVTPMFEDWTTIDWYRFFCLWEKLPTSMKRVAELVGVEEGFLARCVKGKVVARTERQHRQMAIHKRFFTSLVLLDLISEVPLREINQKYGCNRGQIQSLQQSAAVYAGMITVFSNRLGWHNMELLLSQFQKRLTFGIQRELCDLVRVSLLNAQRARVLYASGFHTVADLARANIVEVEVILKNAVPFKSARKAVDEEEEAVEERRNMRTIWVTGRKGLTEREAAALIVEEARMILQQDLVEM
compound,measurement,setting,value
Nc1ncnc2c1ncn2[C@@H]1O[C@H](COP(=O)(O)OP(=O)(O)NP(=O)(O)O)[C@@H](O)[C@H]1O [AMP-PNP],Effect on Polθ binding to ssDNA,"[1]; 2000 μM AMP-PNP, MST buffer with 5 mM MgCl2",unable to block
"CO[C@@H]1[C@@H](OC(N)=O)[C@@H](O)[C@H](Oc2ccc3c(O)c(NC(=O)c4ccc(O)c(CC=C(C)C)c4)c(=O)oc3c2C)OC1(C)C [NVB, Novobiocin]",Polθ blocked from being recruited to damage sites,[2],~96%
same,IdU track lengths following S1 nuclease treatment,[3],dramatic shortening
same,Change in the scattering peak maximum,[4],+2 °C
same,Effect on Polθ binding to ssDNA,"[1]; NVB 100-2000 μM in MST buffer, 120 mM KCl",dose-dependent inhibition
Polθ ATPase domain (from UniProt O75417 67-894) (domain or fragment),stoichiometry N,[5],4
